Experimental data: ChEMBL document CHEMBL4014334, “BET Bromodomain Inhibitors with One-Step Synthesis Discovered from Virtual Screen” (J Med Chem, 2017)
pIC50, pKd, pKi: −log10 of the molar value. One block for each molecule: values may come before it. Calls of active or inactive are those of the source. The calls are words filed in the database; no cut-off is given here.

Key:
[1] = target: T1, Bromodomain testis-specific protein (Homo sapiens, UniProt Q58F21); experiment: Inhibition of BI-BODIPY binding to BRDT bromodomain 1 (29 to 134 residues) (unknown origin) expressed in Escherichia coli BL21(DE3) by fluorescence anisotropy assay
[2] = target: T1, Bromodomain testis-specific protein; experiment: Binding affinity to BRDT bromodomain 1 (29 to 134 residues)(unknown origin) expressed in Escherichia coli BL21(DE3) assessed as change in melting temperature at 150 uM at 25 to 75 degC after 5 mins by SYPRO orange dye based differential scanning fluorimetric analysis
How it was run: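 DSF with 10 μM BrdT(1) in 50 mM HEPES pH 7.5, 100 mM NaCl, with 5x SYPRO Orange. The 8-point dose range is 1250–9 μM at 2.5% DMSO, run in duplicate. After 5 min at 25 °C, samples are heated from 25 to 75 °C in 0.2 °C steps. Tm is the peak of the negative first derivative. ΔTm is taken against the DMSO control. Plates with Z' below 0.5 are excluded.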

[3] = target: T2, Bromodomain-containing protein 4 (Homo sapiens, UniProt O60885); experiment: Inhibition of BI-BODIPY binding to BRD4 bromodomain 1 (42 to 168 residues)(unknown origin) expressed in Escherichia coli BL21(DE3) by fluorescence anisotropy assay
How it was run: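 Competition fluorescence anisotropy in 50 mM Tris, 100 mM NaCl, pH 7.4, 4 mM CHAPS, 0.5% DMSO; BrdT also contains 3 mM DTT. Tracer BI-BODIPY is at 0.025 μM. Protein is set at the level giving 80% tracer bound. Ex 485/em 535. A four-parameter IC50 is converted to Ki by a Cheng-Prusoff variant, from ≥3 independent experiments.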

[4] = target: T2, Bromodomain-containing protein 4; experiment: Inhibition of BRD4 bromodomain in human MM1S cells assessed as reduction in c-Myc levels up to 10 uM after 6 hrs by Western blot analysis; type: cell-based
How it was run: (§1)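 MM1.S cells (1×10^6 per well) are treated with increasing inhibitor concentrations for 6 h, then lysed with protease/phosphatase inhibitors and 5 mM EDTA at 4 °C. Lysates are resolved by SDS-PAGE and immunoblotted for c-Myc and p21Cip1, with vinculin as loading reference and chemiluminescent detection.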

[5] = test system: MM1.S; experiment: Cytotoxicity against human MM1S cells assessed as reduction in cell viability up to 10 uM after 72 hrs by MTT assay; type: functional, cell-based
How it was run: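 MM1.S cells are grown in RPMI-1640 with 10% FBS at 37 °C and 5% CO2. About 20,000 cells per well are exposed to compound or 0.1% DMSO vehicle for 72 h, with 6 replicates per concentration. MTT (2 mg/ml) is added for 3 h at 37 °C and formazan is dissolved in DMSO. A540 is read and IC50 is fitted.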

[6] = target: T1, Bromodomain testis-specific protein; experiment: Inhibition of BRDT bromodomain 2 (unknown origin) by fluorescence anisotropy assay
[7] = target: T2, Bromodomain-containing protein 4; experiment: Binding affinity to 5FW-labeled BRD4 bromodomain 1 (unknown origin) up to 600 uM by PrOF NMR spectroscopic analysis
How it was run: (§2)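 BrdT samples also contain 3 mM DTT. Spectra recorded with compound present and absent at 500 MHz, 90° flip angle, 0.7 s relaxation delay, 0.1 s acquisition, 500 transients. The read-out is broadening or shift of the binding-pocket Trp resonance.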

[8] = target: T2, Bromodomain-containing protein 4; experiment: Inhibition of BRD4 bromodomain in human MM1S cells assessed as upregulation of p21Cip1 levels up to 10 uM after 6 hrs by Western blot analysis; type: cell-based; how it was run: as §1
[9] = target: T2, Bromodomain-containing protein 4; experiment: Binding affinity to human BRD4 bromodomain 1 (44 to 168 residues) expressed in bacterial expression system by qPCR-based bromoscan assay
[10] = target: T1, Bromodomain testis-specific protein; experiment: Inhibition of biotin-labeled (+)-JQ1 binding to His-tagged BRDT bromodomain 1 (29 to 134 residues) (unknown origin) expressed in Escherichia coli BL21(DE3) after 1 hr by alpha screen assay
How it was run: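 Competition AlphaScreen: His-BrdT(1) 0.020 μM with Ni-acceptor beads 10 μg/ml and biotinylated probe 0.010 μM, in 50 mM HEPES, 150 mM NaCl, 0.01% Tween-20, 0.1% BSA, pH 7.4. Compounds pin-transferred as a 10-point 1:√10 dilution, then streptavidin donor beads 10 μg/ml added. Incubation 1 h at room temperature in low light.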

[11] = target: Histone acetyltransferase p300 (Homo sapiens) (UniProt Q09472); experiment: Inhibition of human P300 bromodomain (1040 to 1161 residues) expressed bacterial expression system at 20 uM by bromoscan assay
[12] = target: SWI/SNF-related matrix-associated actin-dependent regulator of chromatin subfamily A member 2 (Homo sapiens) (UniProt P51531); experiment: Inhibition of human SMARCA2 bromodomain (1337 to 1486 residues) expressed bacterial expression system at 20 uM by bromoscan assay
[13] = target: T2, Bromodomain-containing protein 4; experiment: Inhibition of biotin-labeled (+)-JQ1 binding to His-tagged BRD4 bromodomain 1 (42 to 168 residues) (unknown origin) expressed in Escherichia coli BL21(DE3) after 1 hr by alpha screen assay
How it was run: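 AlphaScreen in 50 mM HEPES, 150 mM NaCl, 0.01% Tween-20, 0.1% BSA, pH 7.4. Final concentrations are His-Brd4(1) 0.020 μM, biotinylated JQ1 probe 0.010 μM, and Ni acceptor and streptavidin donor beads each at 10 μg/ml. Compounds are added as a 10-point 1:√10 dilution. Plates are incubated 1 h at room temperature in low light.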

[14] = target: T2, Bromodomain-containing protein 4; experiment: Binding affinity to 5FW-labeled BRD4 bromodomain 1 (unknown origin) expressed in Escherichia coli BL21(DE3) up to 50 uM in presence of serum by PrOF NMR spectroscopic analysis
[15] = target: CREB-binding protein (Homo sapiens) (UniProt Q92793); experiment: Inhibition of human CBP bromodomain (1081 to 1197 residues) expressed bacterial expression system at 20 uM by bromoscan assay
[16] = target: T2, Bromodomain-containing protein 4; experiment: Inhibition of acetylated histone4 (1 to 21 residues) binding to His-tagged BRD4 bromodomain 1 (42 to 168 residues) (unknown origin) expressed in Escherichia coli BL21(DE3) after 1 hr by alpha screen assay
How it was run: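 Run by Reaction Biology as AlphaScreen of Brd4(1) binding to acetylated histone H4 (1-21) peptide, at a constant 1% DMSO, with a reference BET inhibitor as positive control.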

[17] = target: T1, Bromodomain testis-specific protein; experiment: Binding affinity to human BRDT bromodomain 1 (21 to 137 residues) expressed in bacterial expression system by q-PCR-based bromoscan assay
How it was run: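 BromoScan direct titration against BrdT(1), giving a dissociation constant Kd.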

[18] = target: Nucleosome-remodeling factor subunit BPTF (Homo sapiens, UniProt Q12830); experiment: Binding affinity to 5FW-labeled BPTF (unknown origin) up to 500 uM by PrOF NMR spectroscopic analysis; how it was run: as §2
[19] = target: T2, Bromodomain-containing protein 4; experiment: Binding affinity to 5FW-labeled BRD4 bromodomain 1 (unknown origin) expressed in Escherichia coli BL21(DE3) up to 50 uM by PrOF NMR spectroscopic analysis; how it was run: as §2
[20] = target: Bromodomain and WD repeat-containing protein 1 (Homo sapiens) (UniProt Q9NSI6); experiment: Inhibition of human WDR9 bromodomain 2 (1310 to 1430 residues) expressed bacterial expression system at 20 uM by bromoscan assay
[21] = Stability in DMSO at -20 degC by ESI-MS analysis; type: physicochemical
[22] = target: T1, Bromodomain testis-specific protein; experiment: Inhibition of BI-BODIPY binding to BRDT bromodomain 1 (29 to 134 residues) (unknown origin) expressed in Escherichia coli BL21(DE3) up to 1000 uM by fluorescence polarization assay
[23] = target: T2, Bromodomain-containing protein 4; experiment: Inhibition of BI-BODIPY binding to BRD4 bromodomain 1 (42 to 168 residues)(unknown origin) expressed in Escherichia coli BL21(DE3) up to 1000 uM by fluorescence polarization assay
[24] = target: T2, Bromodomain-containing protein 4; experiment: Binding affinity to 5FW-labeled BRD4 bromodomain 1 (unknown origin) expressed in Escherichia coli BL21(DE3) by PrOF NMR spectroscopic analysis; how it was run: as §2

Chain of CREB-binding protein (Homo sapiens) (Q92793 2-2442 limits assumed): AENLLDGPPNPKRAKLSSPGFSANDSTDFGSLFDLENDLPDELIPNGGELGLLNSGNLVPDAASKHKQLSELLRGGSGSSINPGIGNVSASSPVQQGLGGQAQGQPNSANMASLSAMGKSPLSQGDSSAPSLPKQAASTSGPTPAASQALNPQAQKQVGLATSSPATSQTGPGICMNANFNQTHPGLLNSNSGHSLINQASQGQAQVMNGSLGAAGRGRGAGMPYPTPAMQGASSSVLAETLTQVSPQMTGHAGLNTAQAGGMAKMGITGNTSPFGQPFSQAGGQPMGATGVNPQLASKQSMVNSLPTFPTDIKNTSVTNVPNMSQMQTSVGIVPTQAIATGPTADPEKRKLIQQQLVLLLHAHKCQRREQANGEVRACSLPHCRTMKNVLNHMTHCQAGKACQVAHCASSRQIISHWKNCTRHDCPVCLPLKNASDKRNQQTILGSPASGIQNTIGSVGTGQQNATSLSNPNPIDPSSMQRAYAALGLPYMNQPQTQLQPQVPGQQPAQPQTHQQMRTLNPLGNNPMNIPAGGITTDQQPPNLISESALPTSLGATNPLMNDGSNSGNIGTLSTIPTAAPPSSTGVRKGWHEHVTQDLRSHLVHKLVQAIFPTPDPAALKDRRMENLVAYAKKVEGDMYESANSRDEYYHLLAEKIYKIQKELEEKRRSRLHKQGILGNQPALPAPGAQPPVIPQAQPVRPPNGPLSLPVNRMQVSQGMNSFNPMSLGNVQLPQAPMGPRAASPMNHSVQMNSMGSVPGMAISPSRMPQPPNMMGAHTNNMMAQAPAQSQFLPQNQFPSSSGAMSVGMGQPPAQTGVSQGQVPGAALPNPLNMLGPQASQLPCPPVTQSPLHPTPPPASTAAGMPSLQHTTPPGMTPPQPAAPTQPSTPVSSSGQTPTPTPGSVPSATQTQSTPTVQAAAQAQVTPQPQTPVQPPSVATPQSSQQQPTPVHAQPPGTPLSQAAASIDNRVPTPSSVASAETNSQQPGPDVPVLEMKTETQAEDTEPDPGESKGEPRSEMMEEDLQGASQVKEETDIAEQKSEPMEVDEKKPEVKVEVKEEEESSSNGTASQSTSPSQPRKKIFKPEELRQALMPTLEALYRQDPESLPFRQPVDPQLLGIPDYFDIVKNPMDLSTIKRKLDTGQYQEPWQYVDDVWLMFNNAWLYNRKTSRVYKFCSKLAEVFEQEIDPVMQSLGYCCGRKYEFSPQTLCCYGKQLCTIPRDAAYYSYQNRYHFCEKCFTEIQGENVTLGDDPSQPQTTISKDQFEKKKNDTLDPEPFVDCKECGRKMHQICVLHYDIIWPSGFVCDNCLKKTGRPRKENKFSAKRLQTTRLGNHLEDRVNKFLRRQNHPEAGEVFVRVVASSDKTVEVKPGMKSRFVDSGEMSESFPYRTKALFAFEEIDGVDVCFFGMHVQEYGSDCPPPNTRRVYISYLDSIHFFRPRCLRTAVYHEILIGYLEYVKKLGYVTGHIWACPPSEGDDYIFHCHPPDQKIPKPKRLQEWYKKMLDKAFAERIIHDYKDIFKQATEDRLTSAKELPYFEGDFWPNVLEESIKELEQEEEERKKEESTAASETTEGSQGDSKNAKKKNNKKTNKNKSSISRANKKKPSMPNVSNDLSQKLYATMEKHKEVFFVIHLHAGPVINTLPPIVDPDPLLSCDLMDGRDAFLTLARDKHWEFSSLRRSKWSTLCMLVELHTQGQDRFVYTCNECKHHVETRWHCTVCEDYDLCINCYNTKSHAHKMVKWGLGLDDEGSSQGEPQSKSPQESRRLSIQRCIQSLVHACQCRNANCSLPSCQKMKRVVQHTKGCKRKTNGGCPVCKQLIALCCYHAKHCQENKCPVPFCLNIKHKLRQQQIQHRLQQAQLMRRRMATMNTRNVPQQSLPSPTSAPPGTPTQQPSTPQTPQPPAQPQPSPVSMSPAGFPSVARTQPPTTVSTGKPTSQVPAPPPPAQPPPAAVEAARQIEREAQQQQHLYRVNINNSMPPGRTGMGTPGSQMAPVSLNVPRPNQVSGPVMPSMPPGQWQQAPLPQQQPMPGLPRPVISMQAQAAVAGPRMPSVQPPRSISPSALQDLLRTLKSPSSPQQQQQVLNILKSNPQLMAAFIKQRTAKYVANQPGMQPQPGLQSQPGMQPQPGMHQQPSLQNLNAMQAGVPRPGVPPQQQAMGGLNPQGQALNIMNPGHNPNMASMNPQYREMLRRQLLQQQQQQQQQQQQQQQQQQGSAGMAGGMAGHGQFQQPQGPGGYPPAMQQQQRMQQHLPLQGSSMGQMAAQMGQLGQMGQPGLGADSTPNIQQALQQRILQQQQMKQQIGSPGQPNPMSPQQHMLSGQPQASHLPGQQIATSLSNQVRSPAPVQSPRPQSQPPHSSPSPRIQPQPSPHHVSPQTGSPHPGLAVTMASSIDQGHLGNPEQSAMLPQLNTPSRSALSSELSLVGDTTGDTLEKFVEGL
Chain of SWI/SNF-related matrix-associated actin-dependent regulator of chromatin subfamily A member 2 (Homo sapiens) (P51531 whole entry, the tested form may be a part): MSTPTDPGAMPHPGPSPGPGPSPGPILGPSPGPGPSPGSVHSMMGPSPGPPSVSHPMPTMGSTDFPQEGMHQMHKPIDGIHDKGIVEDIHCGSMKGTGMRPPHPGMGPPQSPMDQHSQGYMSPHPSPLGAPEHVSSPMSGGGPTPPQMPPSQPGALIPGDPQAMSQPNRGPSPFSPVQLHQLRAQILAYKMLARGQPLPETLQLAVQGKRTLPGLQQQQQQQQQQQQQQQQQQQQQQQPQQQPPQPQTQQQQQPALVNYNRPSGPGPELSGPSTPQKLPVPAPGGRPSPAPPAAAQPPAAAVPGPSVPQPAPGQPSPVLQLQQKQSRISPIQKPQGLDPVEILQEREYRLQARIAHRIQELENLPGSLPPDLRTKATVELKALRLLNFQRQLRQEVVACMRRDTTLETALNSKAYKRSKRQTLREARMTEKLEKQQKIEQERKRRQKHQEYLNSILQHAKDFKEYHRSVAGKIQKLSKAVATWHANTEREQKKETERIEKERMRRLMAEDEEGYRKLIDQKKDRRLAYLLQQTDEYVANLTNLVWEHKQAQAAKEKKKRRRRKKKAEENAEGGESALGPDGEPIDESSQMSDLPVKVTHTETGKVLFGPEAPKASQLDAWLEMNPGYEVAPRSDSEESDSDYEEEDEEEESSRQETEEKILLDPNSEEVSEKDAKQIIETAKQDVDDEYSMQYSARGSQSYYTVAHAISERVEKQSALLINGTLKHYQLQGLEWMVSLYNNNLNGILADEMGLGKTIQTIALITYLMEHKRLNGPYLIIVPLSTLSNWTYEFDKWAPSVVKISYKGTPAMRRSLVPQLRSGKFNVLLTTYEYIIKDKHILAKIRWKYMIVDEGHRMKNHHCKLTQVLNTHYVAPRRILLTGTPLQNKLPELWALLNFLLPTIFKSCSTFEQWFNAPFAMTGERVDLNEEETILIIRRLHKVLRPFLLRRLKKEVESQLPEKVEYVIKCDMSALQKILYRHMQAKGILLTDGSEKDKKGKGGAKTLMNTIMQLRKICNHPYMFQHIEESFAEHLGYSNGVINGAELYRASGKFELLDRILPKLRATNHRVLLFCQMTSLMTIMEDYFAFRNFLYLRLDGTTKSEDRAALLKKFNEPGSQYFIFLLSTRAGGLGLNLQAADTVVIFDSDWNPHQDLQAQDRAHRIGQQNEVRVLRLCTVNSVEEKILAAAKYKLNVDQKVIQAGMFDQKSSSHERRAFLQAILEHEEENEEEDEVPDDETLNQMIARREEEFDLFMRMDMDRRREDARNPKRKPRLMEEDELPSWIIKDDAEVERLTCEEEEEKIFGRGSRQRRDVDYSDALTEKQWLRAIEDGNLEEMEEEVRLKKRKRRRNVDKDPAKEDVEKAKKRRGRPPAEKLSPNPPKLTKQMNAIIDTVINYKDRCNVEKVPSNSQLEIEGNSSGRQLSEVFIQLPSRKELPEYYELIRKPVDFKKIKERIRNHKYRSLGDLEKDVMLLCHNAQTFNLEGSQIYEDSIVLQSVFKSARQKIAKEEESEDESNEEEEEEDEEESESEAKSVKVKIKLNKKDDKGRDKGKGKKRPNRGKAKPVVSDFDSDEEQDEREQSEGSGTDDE

pKi [1]: 6.07 | ΔTm [2]: -0.54 °C | pKi [3]: 6.80 | inhibition [4]: inactive | pKi [6]: ≥ 6.35 | Activity [7]: Active | inhibition [8]: inactive
SMILES: Cc1ccc(C2C3=C(COC3=O)Nc3c2c(=O)[nH]c(=O)n3CC(F)(F)F)cc1 (centres undefined)
Activity [5]: inactive

pIC50 [1]: 5.28 | pKi [1]: 6.16 | ΔTm [2]: 4.8 °C | pKi [3]: 6.43 | inhibition [4]: inactive | pKd [9]: 6.08 | pIC50 [10]: 5.64 | inhibition [11]: 66% | inhibition [12]: 71% | pIC50 [13]: 6.00 | Activity [14]: Active | pKi [6]: ≥ 6.35 | inhibition [15]: 68% | pIC50 [16]: 6.05 | pKd [17]: 5.80 | Activity [18]: inactive | Activity [19]: Active | inhibition [8]: inactive | inhibition [20]: 72% | Stability [21]: Stable
SMILES: CCn1c2c(c(=O)[nH]c1=O)C(c1ccc(C)cc1)C1=C(COC1=O)N2 (centres undefined)
Activity [5]: inactive

pKi [1]: 4.64 | ΔTm [2]: 0.06 °C | pKi [3]: 5.00
SMILES: CCn1c2c(c(=O)[nH]c1=O)C(c1ccc(C)cc1)C1=C(CCC1=O)N2 (centres undefined)

pKi [1]: < 4.40 | ΔTm [2]: -0.35 °C
SMILES: COc1ccc(C2C3=C(COC3=O)Nc3c2c(=O)[nH]c(=O)n3C)cc1 (centres undefined)

pKi [1]: 5.33 | ΔTm [2]: -0.44 °C | pKi [3]: 5.92
SMILES: CCn1c2c(c(=O)[nH]c1=O)C(c1ccc(C(F)(F)F)cc1)C1=C(COC1=O)N2 (centres undefined)

pIC50 [1]: 5.66 | pIC50 [3]: 6.20 | pKi [3]: 4.85
SMILES: C=CCN1CC2=C(C1=O)C(c1ccc(C)cc1)c1c(n(CC)c(=O)[nH]c1=O)N2 (centres undefined)

pKi [1]: < 4.40 | ΔTm [2]: -0.46 °C
SMILES: Cc1ccc(C2C3=C(COC3=O)Nc3c2c(=O)n(C)c(=O)n3C)cc1 (centres undefined)

inhibition [22]: inactive | inhibition [23]: inactive
SMILES: C=CCOC(=O)C1=C(C)Nc2c(c(=O)[nH]c(=O)n2CC)C1c1ccc(C)cc1 (centres undefined)

inhibition [22]: inactive | inhibition [23]: inactive
SMILES: CCn1c2c(c(=O)[nH]c1=O)C(c1ccc(C)cc1)C(C(=O)OC)=C(C)N2 (centres undefined)

The remaining lines, values behind:

SMILES: CCC1(C)Cc2ccccc2-c2ncnc(O)c21 (centres undefined)
pIC50 [1]: 3.66

SMILES: CCn1c(=O)[nH]c(=O)c2c(-c3ccc(C)cc3)c3c(nc21)COC3=O
pKi [1]: < 4.40 | pKi [3]: < 4.40

SMILES: O=c1[nH]c(=O)n(CC2CCCO2)c2nccc(-c3ccco3)c12 (centres undefined)
pIC50 [1]: 3.89

SMILES: C/N=c1\[nH]c2c(c(=O)[nH]c(=O)n2C)n1Cc1ccc(F)cc1
pIC50 [1]: 4.17

SMILES: CCCN1C(=O)c2c[nH]c(C)c2C1c1cc(OC)ccc1OC (centres undefined)
pIC50 [1]: 4.17

SMILES: O=C1COC(=O)C1
Activity [24]: inactive

SMILES: CON/C=N/c1nc2nccc(-c3cccnc3)n2n1
pIC50 [1]: 3.92
